How the values were obtained:
Cannabinoid receptor 1 [1] = target: T1, Cannabinoid receptor 1 (Homo sapiens, UniProt P21554); experiment: Binding affinity against the cannabinoid receptor
Outline: (§1)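 Whole rat brain synaptosomal membranes (2.4-3.8 µg protein) were competed against 38-48 fmol [3H]HU-243. Drug was serially diluted in 5 mg/mL fatty-acid-free BSA. Final 1 mL held 45 mM Tris-HCl, 2.7 mM MgCl2, 0.9 mM EDTA and 0.58 mg BSA. Incubation was 30 °C, 90 min. Bound ligand was separated by centrifugation, and pellet tips were scintillation-counted. Ki came from displacement.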

Cannabinoid receptor 1 [2] = target: Cannabinoid receptor 1 (Rattus norvegicus, UniProt P20272); experiment: In vitro binding affinity was determined against rat brain Cannabinoid receptor 1
Cannabinoid receptor 1 (Rattus norvegicus, UniProt P20272), sequence (P20272 whole entry): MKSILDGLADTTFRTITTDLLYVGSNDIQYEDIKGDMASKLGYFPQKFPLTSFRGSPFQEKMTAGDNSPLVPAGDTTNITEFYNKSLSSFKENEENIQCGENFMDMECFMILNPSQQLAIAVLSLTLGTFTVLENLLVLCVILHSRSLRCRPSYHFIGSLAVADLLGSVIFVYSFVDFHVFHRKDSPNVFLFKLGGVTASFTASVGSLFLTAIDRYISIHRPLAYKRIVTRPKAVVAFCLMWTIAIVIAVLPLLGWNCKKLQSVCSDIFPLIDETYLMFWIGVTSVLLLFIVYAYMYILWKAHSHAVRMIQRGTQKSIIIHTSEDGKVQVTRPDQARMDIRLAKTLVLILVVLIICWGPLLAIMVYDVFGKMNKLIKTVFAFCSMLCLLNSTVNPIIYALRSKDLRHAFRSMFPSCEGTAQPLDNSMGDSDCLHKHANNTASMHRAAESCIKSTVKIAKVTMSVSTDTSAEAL
Outline: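 Drug was serially diluted in 5 mg/mL fatty-acid-free BSA. Final 1 mL held 45 mM Tris-HCl, 2.7 mM MgCl2, 0.9 mM EDTA and 0.58 mg BSA. Incubation was 30 °C, 90 min. Bound ligand was separated by centrifugation, and pellet tips were scintillation-counted. Ki came from displacement.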

Cannabinoid receptor 1 [3] = target: T1, Cannabinoid receptor 1; experiment: Binding affinity against the cannabinoid receptor (expt 1); outline: as §1
Cannabinoid receptor 1 [4] = target: T1, Cannabinoid receptor 1; experiment: Binding affinity against the Cannabinoid receptor 1 in the presence of PMSF (experiment 2)
Cannabinoid receptor 1 [5] = target: T1, Cannabinoid receptor 1; experiment: Binding affinity against the cannabinoid receptor in the presence of PMSF (experiment 2)
Cannabinoid receptor 1 [6] = target: T1, Cannabinoid receptor 1; experiment: Binding affinity against the cannabinoid receptor in the presence of PMSF (expt 1)
Cannabinoid receptor 1 [7] = target: T1, Cannabinoid receptor 1; experiment: Binding affinity against the cloned human Cannabinoid receptor 1
Cannabinoid receptor 1 [8] = target: T1, Cannabinoid receptor 1; experiment: Binding affinity against the cloned human Cannabinoid receptor 1; no activity
Cannabinoid receptor 1 [9] = target: T1, Cannabinoid receptor 1; experiment: Binding affinity against the cannabinoid receptor in the presence of PMSF
Cannabinoid receptor 1 [10] = target: T1, Cannabinoid receptor 1; experiment: Binding affinity against the cannabinoid receptor in the presence of PMSF (expt 3)

T1 sequence (P21554 whole entry): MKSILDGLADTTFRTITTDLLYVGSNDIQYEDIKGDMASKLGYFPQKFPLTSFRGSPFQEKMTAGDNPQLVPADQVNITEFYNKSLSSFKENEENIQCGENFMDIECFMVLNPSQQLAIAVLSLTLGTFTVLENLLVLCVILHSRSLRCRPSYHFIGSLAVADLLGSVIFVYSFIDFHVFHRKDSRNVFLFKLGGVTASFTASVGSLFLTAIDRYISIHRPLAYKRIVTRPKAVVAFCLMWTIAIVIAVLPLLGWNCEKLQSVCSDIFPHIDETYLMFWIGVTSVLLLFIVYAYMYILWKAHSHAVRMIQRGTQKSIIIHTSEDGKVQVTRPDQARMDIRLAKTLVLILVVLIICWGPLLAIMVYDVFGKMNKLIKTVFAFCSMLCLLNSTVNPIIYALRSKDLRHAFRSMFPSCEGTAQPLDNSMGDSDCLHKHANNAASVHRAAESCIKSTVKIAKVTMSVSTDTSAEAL

| SMILES | Ki (Cannabinoid receptor 1 [2]; read-out: Ki) [nM] | other results |
| --- | --- | --- |
| CCCCC/C=C\C/C=C\C/C=C\C/C=C\CCCC(=O)NCCC | 11.7 | Ki (Cannabinoid receptor 1 [1]): 7.3 nM |
| CCCCC/C=C\C/C=C\C/C=C\C/C=C\CCCC(=O)NC | 60 |  |
| CCCCC/C=C\C/C=C\C/C=C\C/C=C\CCCC(=O)NCC(=O)O [ARACHIDONOYL GLYCINE] | > 10000 |  |
| CCCCC/C=C\C/C=C\C/C=C\C/C=C\CCCC(=O)NC(C)C | 13.6 |  |
| CCCCC/C=C\C/C=C\C/C=C\C/C=C\CCCC(=O)N(CC)CCO | > 10000 |  |
| CCCCCC#CCC#CCC#CCC#CCCCC(=O)NCCO |  | Ki (Cannabinoid receptor 1 [2]): Not Active |
| CCCCC/C=C\C/C=C\C/C=C\C/C=C\CCCC(=O)N(C)CCO | > 10000 | Ki (Cannabinoid receptor 1 [3]): 5240 nM; Ki (Cannabinoid receptor 1 [4]): 4980 nM |
| CC/C=C/C/C=C\C/C=C\CCCCCCCCCC(=O)NCCO | > 10000 |  |
| CCCCC/C=C\C/C=C\C/C=C\C/C=C\CCCC(=O)NCCN(CC)CC | > 1000 |  |
| CCCCC/C=C\C/C=C\C/C=C\C/C=C\CCC(C)C(=O)NCCC (configuration not stated) | 7.4 |  |
| CCCCC/C=C\C/C=C\C/C=C\C/C=C\CCC(C)(C)C(=O)N[C@@H](C)CO | 191 |  |
| CCCCC/C=C\C/C=C\C/C=C\C/C=C\CCC(C)(C)C(=O)NCCO | 25.5 | Ki (Cannabinoid receptor 1 [5]): 47 nM; Ki (Cannabinoid receptor 1 [1]): 41 nM; Ki (Cannabinoid receptor 1 [6]): 47 nM |
| CCCCC/C=C\C/C=C\C/C=C\C/C=C\CCCC(=O)NC(CO)C(=O)O (configuration not stated) | > 10000 |  |
| CC/C=C/C/C=C\C/C=C\C/C=C\C/C=C/CCCC(=O)NCCO | 162 | Ki (Cannabinoid receptor 1 [5]): 1470 nM |
| CCCCC/C=C\C/C=C\C/C=C\C/C=C\CCCC(=O)NC(C)(C)CC | 447 |  |
| CCCCC/C=C\C/C=C\C/C=C\C/C=C\CCCC(=O)NCCCCC | > 1000 |  |
| CCCCC/C=C\C/C=C\C/C=C\CCCCCCC(=O)NCCO |  | Ki (Cannabinoid receptor 1 [1]): 598 nM |
| CCCCC/C=C\C/C=C\C/C=C\C/C=C\CCCC(=O)N[C@@H](C)CC | 377 |  |
| CCCCC/C=C\C/C=C\C/C=C\C/C=C\CCCC(N)=O [ARACHIDONAMIDE] | > 1000 | Ki (Cannabinoid receptor 1 [7]): 9600 nM |
| CCCCC/C=C\C/C=C\C/C=C\C/C=C\CCC(C)(C)C(=O)NC[C@H](C)O | 46.6 |  |
| CCCCCCCCCCCCCCCC(=O)NCCO [PALMIDROL] |  | Ki (Cannabinoid receptor 1 [8]): Not Active; Ki (Cannabinoid receptor 1 [2]): Not Active |
| CCCCC/C=C\C/C=C\CCCCCCCCCC(=O)NCCO | 1500 |  |
| CCCCC/C=C\C/C=C\C/C=C\C/C=C\CCCC(=O)NC(C)C(O)c1ccccc1 (configuration not stated) | > 1000 |  |

| SMILES | Ki (Cannabinoid receptor 1 [2]; read-out: Ki) [nM] | other results |
| --- | --- | --- |
| CC/C=C/C/C=C\C/C=C\C/C=C\CCCCC(=O)NCCO | > 1000 |  |
| CCCCC/C=C\C/C=C\C/C=C\C/C=C\CCCC(=O)N(CC)CC | > 1000 |  |
| CCCCC/C=C\C/C=C\C/C=C\C/C=C\CCCC(=O)NCCC(C)C | 575 | Ki (Cannabinoid receptor 1 [9]): 1860 nM |
| CC/C=C/C/C=C\C/C=C\C/C=C\C/C=C\C/C=C/CCC(=O)NCCO |  | Ki (Cannabinoid receptor 1 [7]): 12200 nM |
| CCCCCCCC/C=C\CCCCCCCCCC(=O)NCCO | > 1000 | Ki (Cannabinoid receptor 1 [5]): > 10000 nM |
| CC/C=C/C/C=C\C/C=C\CCCCCCCC(=O)NCCO |  | Ki (Cannabinoid receptor 1 [2]): Not Active |
| CCCCC/C=C\C/C=C\C/C=C\C/C=C\CCC(C)C(=O)NC(C)C (configuration not stated) | 8.4 |  |
| CCCCC/C=C\C/C=C\C/C=C\C/C=C\CCCC(=O)N(CCC)CCO | > 10000 |  |
| CCCCC/C=C\C/C=C\C/C=C\C/C=C\CCCC(=O)NCCCC | 236 | Ki (Cannabinoid receptor 1 [1]): 30 nM |
| CCCCC/C=C\C/C=C\C/C=C\C/C=C\CCC(C)(C)C(=O)N[C@H](C)CO | 31.1 |  |
| CCCCC/C=C\C/C=C\CCCCCCCC(=O)NCCO (stereo in doubt; 37) [LINOLEOYLETHANOLAMIDE] |  | Ki (Cannabinoid receptor 1 [7]): > 41400 nM |
| CCCCC/C=C\C/C=C\C/C=C\C/C=C\CCCC(=O)NO | > 1000 |  |
| CCCCC/C=C\C/C=C\C/C=C\C/C=C\CCCC(=O)NCCCO |  | Ki (Cannabinoid receptor 1 [9]): 189 nM; Ki (Cannabinoid receptor 1 [7]): 364 nM; Ki (Cannabinoid receptor 1 [1]): 13 nM |
| CCCCC/C=C\C/C=C\C/C=C\C/C=C\CCCC(=O)NCCOC | 85.2 | Ki (Cannabinoid receptor 1 [9]): 1820 nM; Ki (Cannabinoid receptor 1 [1]): 650 nM |
| CCCCC/C=C\C/C=C\C/C=C\C/C=C\CCCC(=O)N[C@H](C)CC | 240 |  |
| CCCCC/C=C\C/C=C\C/C=C\C/C=C\CCCC(=O)NCCOP(=O)(O)O | 191 |  |
| CCCCC/C=C\C/C=C\C/C=C\C/C=C\CCCC(=O)N(C)C | > 1000 |  |
| CCCCC/C=C\C/C=C\C/C=C\C/C=C\CCC(C)C(=O)NCCO (configuration not stated) |  | Ki (Cannabinoid receptor 1 [10]): 53 nM; Ki (Cannabinoid receptor 1 [6]): 53 nM |
| CCCCC/C=C\C/C=C\C/C=C\C/C=C\CCC(C)(C)C(=O)NCCC | 6.9 |  |
| CCCCC/C=C\C/C=C\C/C=C\C/C=C\CCCC(=O)NC(C)(C)C | 139 |  |
| CCCCC/C=C\C/C=C\C/C=C\C/C=C\CCCC(=O)NC(C)(C)CO | 162 |  |
| CCCCC/C=C\C/C=C\C/C=C\C/C=C\CCC(C)(C)C(=O)NC(C)C | 7.2 |  |

Reference: ChEMBL document CHEMBL1129950, “Structural requirements for binding of anandamide-type compounds to the brain cannabinoid receptor” (J Med Chem, 1997)
